Here are results for 1 compound from ChEMBL document CHEMBL4842338, “System-oriented optimization of multi-target 2,6-diaminopurine derivatives: Easily accessible broad-spectrum antivirals active against flaviviruses, influenza virus and SARS-CoV-2” (Eur J Med Chem, 2021).

SMILES strings stand for the structures. The source made the active and inactive calls. The calls are words filed in the database; no cut-off is given here.

For data set [1], the system named is Influenza A virus. The experiment in a line: Antiviral activity against Influenza A/California/04/2009H1N1 infected in human A549 cells assessed as reduction in viral protein expression at 20 uM treated for 1 hr during viral adsorption followed by staining with anti-Flu antibody observed at 24 hrs post infection by In-cell western assay. Format: functional, organism-based.

Data set [2] can be described thus: Selectivity index, ratio of CC50 for human Caco-2 cells infected with SARS-COV-2 to IC50 of SARS-COV 2 infected in human Caco-2 cells. Format: toxicity, cell-based. As to conditions: read-out: Selectivity Index.
In data set [3] the test system is SARS-CoV-2. The data set can be described thus: Antiviral activity against SARS-COV 2 infected in monkey Vero E6 cells assessed as inhibition of viral replication at MOI of 0.01 and incubated after 2 hrs post infection for 48 hrs by direct yield reduction assay. Format: functional, organism-based. The note with it: Severe acute respiratory syndrome coronavirus 2, Vero C1008.

A short description of data set [4]: Selectivity index, ratio of CC50 for human Huh-7 cells to IC50 for Zika virus H/PF/2013 infected in pre-seeded Huh-7 cells assessed as inhibition of viral replication incubated for 72 hrs by immunodetection based direct yield reduction assay. In kind it is toxicity, cell-based. The note with it: read-out: Selectivity Index. An outline of the steps: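 Direct yield reduction in Huh7 cells (7000/well), infected with 50 TCID₅₀ of DENV or ZIKV, or 25 TCID₅₀ of WNV. Adsorption 1 h at 37 °C, then virus removed and serial compound dilutions added. Incubated 72 h (DENV, ZIKV) or 48 h (WNV). Viral antigen immunodetected on the monolayer. IC₅₀ by non-linear regression, mean of three experiments. SI = CC₅₀ (Huh7, CellTiter-Glo luminescence)/IC₅₀.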

The test system of data set [5] is Influenza A virus. The experiment in a line: Antiviral activity against Influenza A Puerto Rico/8/34/H1N1 infected in human A549 cells assessed as reduction in viral protein expression at 20 uM pretreated for 2 hrs followed by staining with anti-Flu antibody observed at 24 hrs post infection by In-cell western assay. In kind it is functional, organism-based. The note with it: A/Puerto Rico/8/1934(H1N1).

In data set [6] the test system is Influenza A virus. The experiment in a line: Antiviral activity against Influenza A virus (A/parrot/Ulster/73(H7N1)) infected in human A549 cells assessed as reduction in viral protein expression at 20 uM treated for 24 hrs, pdp viral adsorption followed by staining with anti-Flu antibody observed at 24 hrs post infection by In-cell western assay. In kind it is functional, organism-based.

Data set [7] can be described thus: Antioxidant activity assessed as inhibition of ABTS radical scavenging activity at 10 uM to 1 mM measured after 10 mins. Format: functional. The method in brief:
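ABTS radical solution diluted in ethanol (1:100) to A734 0.70; 3.0 mL mixed with 30 μL sample in DMSO at 10 μM–1 mM; A734 read after exactly 10 min; ascorbic acid reference; % scavenging = (A0−As)/A0×100.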

Data set [8] deals with Influenza A virus. The data set can be described thus: Antiviral activity against Influenza A virus (A/parrot/Ulster/73(H7N1)) infected in human A549 cells assessed as reduction in viral protein expression at 20 uM treated for 2 to 6 hrs post infection and measured following infection of MDCK cells with supernatant for 24 hrs by time-of-addition assay. As to conditions: time 2-6 hrs. Format: functional, organism-based.

The target of data set [9] is Src (Proto-oncogene tyrosine-protein kinase Src) (Homo sapiens, UniProt P12931). The experiment in a line: Inhibition of human recombinant N terminal His6 tagged full length Src assessed as residual activity at 5 uM using KVEKIGEGTYGVVYK as a substrate in the presence of NP-40 incubated for 10 mins by scintillation counting analysis relative to control. As to conditions: probe KVEKIGEGTYGVVYK, read-out: Activity. The method in brief:
(§1)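 Compounds at fixed 5 μM; 10–50 ng kinase, substrate and NP-40/BSA per supplementary table, 10 μL at 30 °C for 10 min in low-binding tubes. Reactions spotted on filter, dried, scintillation counted. Mean ± SD of two independent experiments.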

The subject of data set [10] is Influenza A virus. The experiment in a line: Antiviral activity against Influenza A Puerto Rico/8/34/H1N1 infected in human A549 cells assessed as inhibition of viral replication after 24 hrs by hemagglutination assay. In kind it is functional, organism-based. The note with it: A/Puerto Rico/8/1934(H1N1), A549, 24 h.
For data set [11], the system named is Influenza A virus. The data set can be described thus: Antiviral activity against Influenza A virus (A/parrot/Ulster/73(H7N1)) infected in human A549 cells assessed as reduction in viral protein expression at 20 uM pretreated for 2 hrs followed by staining with anti-Flu antibody observed at 24 hrs post infection by In-cell western assay. Format: functional, organism-based.

Another data set concerns A549. The experiment in a line: Cytotoxicity against human A549 cells assessed as reduction in cell viability measured after 24 hrs by MTT assay. Format: cell-based. As to conditions: a549, 24 h. In general terms: Formazan colour is commonly taken as a measure of viable cells.
Data set [12] relates to dengue virus type 2. The experiment in a line: Antiviral activity against Dengue virus serotype 2 New Guinea C infected in pre-seeded Huh-7 cells assessed as inhibition of viral replication incubated for 72 hrs by immunodetection based direct yield reduction assay. In kind it is functional, organism-based. The note with it: huh-7.
Data set [13] addresses Abl (Tyrosine-protein kinase ABL1) (Homo sapiens, UniProt P00519). The experiment in a line: Inhibition of human recombinant N terminal His6 tagged Abl (27 to end residue) assessed as residual activity at 5 uM using KKGEAIYAADFA-NH2 as a substrate in the presence of NP-40 incubated for 10 mins by scintillation counting analysis relative to control. As to conditions: probe KKGEAIYAADFA-NH2, read-out: Activity. The method in brief:
as §1

Data set [14] has as its system SARS-CoV-2. The experiment in a line: Antiviral activity against SARS-COV 2 infected in quadruplicate Vero E6 cells with DYRA supernatant assessed as reduction in viral replication at 20 uM. Format: functional. The note with it: Severe acute respiratory syndrome coronavirus 2, Vero C1008.
The test system of data set [15] is Influenza A virus. The experiment in a line: Antiviral activity against Influenza A virus (A/parrot/Ulster/73(H7N1)) infected in human A549 cells assessed as reduction in viral protein expression at 20 uM treated for 1 hr during viral adsorption followed by staining with anti-Flu antibody observed at 24 hrs post infection by In-cell western assay. Format: functional, organism-based.

In data set [16] the test system is Influenza A virus. The experiment in a line: Antiviral activity against Influenza A virus (A/California/04/2009(H1N1)) infected in human A549 cells assessed as reduction in viral protein expression at 20 uM treated for 2 to 6 hrs post infection and measured following infection of MDCK cells with supernatant for 24 hrs by time-of-addition assay. In kind it is functional, organism-based. The note with it: time 2-6 hrs.

Data set [17] concerns SARS-CoV-2. The data set can be described thus: Antiviral activity against SARS-COV 2 infected in human Calu-3 cells assessed as inhibition of viral replication at MOI of 0.01 followed by removal of test compound after cell virus adsorption incubated for 72 hrs by ENTRY-DYRA method. Format: functional, organism-based. The note with it: Severe acute respiratory syndrome coronavirus 2, Calu-3, 72 h.

In data set [18] the test system is Influenza A virus. The data set can be described thus: Antiviral activity against Influenza A Puerto Rico/8/34/H1N1 infected in human A549 cells assessed as reduction in viral protein expression at 20 uM treated for 1 hr during viral adsorption followed by staining with anti-Flu antibody observed at 24 hrs post infection by In-cell western assay. In kind it is functional, organism-based. As to conditions: A/Puerto Rico/8/1934(H1N1).

Data set [19] can be described thus: Inhibition of full length ZIKV NS5-MTase domain using 7MeGpppAC4 as a substrate incubated for 30 mins by filter binding assay. Set-up: species or system Zika virus.
The subject of data set [20] is Influenza A virus. The experiment in a line: Antiviral activity against Influenza A Puerto Rico/8/34/H1N1 infected in human A549 cells assessed as reduction in viral protein expression at 20 uM treated for 24 hrs pdp viral adsorption followed by staining with anti-Flu antibody observed at 24 hrs post infection by In-cell western assay. Format: functional, organism-based. The note with it: A/Puerto Rico/8/1934(H1N1).

The subject of data set [21] is dengue virus type 2. The data set can be described thus: Antiviral activity against Dengue virus serotype 2 New Guinea C infected in pre-seeded Huh-7 cells assessed as inhibition of viral replication incubated for 72 hrs by immunodetection based plaque reduction assay. Format: functional, organism-based. As to conditions: Huh-7, 72 h.
The test system of data set [22] is SARS-CoV-2. The data set can be described thus: Antiviral activity against SARS-COV 2 infected in human Caco-2 cells assessed as inhibition of viral replication at MOI of 0.01 and incubated after 2 hrs post infection for 48 hrs by immunodetection assay. In kind it is functional, organism-based. As to conditions: Severe acute respiratory syndrome coronavirus 2, Caco-2.

Chain of Abl (Tyrosine-protein kinase ABL1) (P00519 whole entry): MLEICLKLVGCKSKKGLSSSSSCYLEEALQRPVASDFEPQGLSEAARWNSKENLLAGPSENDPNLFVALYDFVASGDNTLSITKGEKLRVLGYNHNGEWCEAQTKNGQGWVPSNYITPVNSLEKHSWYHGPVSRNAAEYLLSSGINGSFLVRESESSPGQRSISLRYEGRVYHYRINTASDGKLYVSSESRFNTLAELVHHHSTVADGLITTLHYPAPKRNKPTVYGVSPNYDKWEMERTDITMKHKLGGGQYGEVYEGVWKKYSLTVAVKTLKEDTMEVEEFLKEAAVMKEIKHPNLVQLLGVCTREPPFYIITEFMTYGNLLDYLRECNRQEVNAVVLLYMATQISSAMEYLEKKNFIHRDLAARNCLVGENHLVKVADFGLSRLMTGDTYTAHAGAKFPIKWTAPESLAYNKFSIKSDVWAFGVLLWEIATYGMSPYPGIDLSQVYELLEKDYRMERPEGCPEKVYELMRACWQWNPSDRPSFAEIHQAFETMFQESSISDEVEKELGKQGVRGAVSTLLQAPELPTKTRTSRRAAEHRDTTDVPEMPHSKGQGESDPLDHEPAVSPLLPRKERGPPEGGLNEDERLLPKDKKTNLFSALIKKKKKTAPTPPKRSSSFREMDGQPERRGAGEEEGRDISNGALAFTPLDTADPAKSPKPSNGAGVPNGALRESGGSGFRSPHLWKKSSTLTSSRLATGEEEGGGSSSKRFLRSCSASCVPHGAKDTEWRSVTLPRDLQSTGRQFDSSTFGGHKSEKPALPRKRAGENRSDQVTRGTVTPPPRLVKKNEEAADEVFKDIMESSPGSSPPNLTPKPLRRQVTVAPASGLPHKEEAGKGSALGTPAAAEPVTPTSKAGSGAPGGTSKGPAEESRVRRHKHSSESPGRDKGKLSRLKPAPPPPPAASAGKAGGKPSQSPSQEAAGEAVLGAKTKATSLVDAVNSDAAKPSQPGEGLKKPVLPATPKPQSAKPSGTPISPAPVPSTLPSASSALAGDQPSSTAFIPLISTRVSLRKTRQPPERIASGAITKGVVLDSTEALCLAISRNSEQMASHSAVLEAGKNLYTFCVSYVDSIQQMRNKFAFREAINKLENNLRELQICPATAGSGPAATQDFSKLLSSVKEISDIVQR
Chain of Src (Proto-oncogene tyrosine-protein kinase Src) (P12931 2-536 limits assumed): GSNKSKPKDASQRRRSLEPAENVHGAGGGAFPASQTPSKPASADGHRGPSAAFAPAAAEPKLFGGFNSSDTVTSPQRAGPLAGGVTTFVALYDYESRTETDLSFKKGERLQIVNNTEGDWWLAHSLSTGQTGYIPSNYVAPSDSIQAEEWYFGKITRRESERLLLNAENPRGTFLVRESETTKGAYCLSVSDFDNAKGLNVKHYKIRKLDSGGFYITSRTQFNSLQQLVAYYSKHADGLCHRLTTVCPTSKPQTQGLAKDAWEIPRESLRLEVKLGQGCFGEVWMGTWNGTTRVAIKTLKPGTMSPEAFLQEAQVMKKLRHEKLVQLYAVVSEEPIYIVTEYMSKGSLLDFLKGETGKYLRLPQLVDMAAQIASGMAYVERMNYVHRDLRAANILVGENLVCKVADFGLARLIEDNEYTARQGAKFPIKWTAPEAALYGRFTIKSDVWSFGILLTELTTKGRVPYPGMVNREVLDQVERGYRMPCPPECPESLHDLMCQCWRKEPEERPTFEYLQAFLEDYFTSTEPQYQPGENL

As usually defined, the IC50 is the midpoint of a concentration-inhibition curve. As a reminder, the CC50 is the concentration giving 50% cytotoxicity. The inhibition is the relative decrease from the control value, in per cent. Turning to `FC(F)(F)c1cccc(Nc2nc(NCCOc3ccccc3)nc3[nH]cnc23)c1`, the Activity result (in the data set with Influenza A virus [1]; with Influenza A virus [5]; with Influenza A virus [6]; in data set [7]; with Influenza A virus [8]; with Influenza A virus [11]) was “Active” each time. In addition, the Activity entry in the data set on Influenza A virus [15], with Influenza A virus [16], in the data set with Influenza A virus [18] and in the data set with Influenza A virus [20] was “Active” throughout. Further, the selectivity ratio in data set [2] worked out at 14. The IC50 in the data set with SARS-CoV-2 [3] is 53.4 µM; with Influenza A virus [10] it was 9.9 µM; with dengue virus type 2 [12] it was “Not Active”; with SARS-CoV-2 [17] it was 1.9 µM; in [19] it was “Not Active”; in the data set with dengue virus type 2 [21], 0.9 µM. Further, in the data set on SARS-CoV-2 [22], the IC50 was determined as 5.9 µM. Further, in data set [4], the selectivity ratio at 72 h was found to be 250. Moreover, the activity at 10 min, 5 µM stood at 47% in data set [9] and 70% in data set [13]. The CC50 in the data set with A549 is 106 µM. Moreover, the inhibition at 20 µM with SARS-CoV-2 [14] came out at 91.9%.
